Data reported in paper PMC5651361 (Alzheimer's & Dementia : Translational Research & Clinical …, 2016).
Where “and” joins values, the source holds several entries; their conditions need not be identical. Equal entries are not always repeated. Where two headings read alike, the source gives them in different places.

Assays:
tau = details: 2-week treatment, ventral horn spinal motoneurons and hippocampal CA3 mossy fibers, tau × amyloid precursor protein mice; cited from earlier work
pSer9-GSK3β [1] = details: cortex of CD1 mice; cited from earlier work
pSer9-GSK3β [2] = details: Tg2576 (APP) AD-transgenic mice; cited from earlier work
[3] = Plasma and brain exposure after 5-month repeated oral; format: in vivo, mouse; details: for Brain/plasma AUC(0–24 h) ratio / AUC(0–24 h) / Cmax/Cmin ratio / Cmin / Cmax: 5 months; for 0.002%/0.00067% AUC(0–24 h) ratio: 5 months in diet
In short: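 Male WT mice received the test compound in diet (0.00067% or 0.002%) for 5 months. Blood was taken from the mandibular vein of awake mice into lithium heparin and centrifuged at 1500–2000g for 10 min at 4°C; plasma was stored at −80°C. Pons/cerebellum was dissected. Samples spanned 24 h; analytes were acetonitrile-precipitated and measured by LC-MS/MS.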

THY-Tau22 mice = experiment: Shape and spatial object recognition test; format: in vivo, mouse; details: for recognition index, shape episodic memory: Fig. 2A; for recognition index, shape episodic memory / recognition index, spatial episodic memory: means ± SEM; for recognition index, spatial episodic memory: Fig. 2B
In short: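 Individually housed male THY-Tau22 and WT littermates (enriched environment, reverse light/dark cycle) received diet dosing from age 2 months for 4 or 6 months. Object recognition used a 59 × 59 × 30 cm PVC open field (black walls, white floor) with an overhead camera. Washout groups were tested for shape at 10 d and spatial memory at 17 d after cessation. Recognition index is reported as mean ± SEM.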

tau protein = format: in vivo, mouse; details: for change in tau phosphorylation at Ser199/202-Thr205 (AT8 signal): 6 months in diet, not significant
In short: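 Cortex or hippocampus from THY-Tau22 mice given diet dosing for 6 months was homogenized in RIPA buffer (pH 7.5) with protease inhibitors, 1 μM okadaic acid and 100 mM NaF, then centrifuged at 16,000g for 10 min at 4°C. Protein (5 or 20 μg) was run on 4–12% Bis-Tris gels, transferred to PVDF and blocked in 5% milk. Primary antibodies were applied overnight at 4°C. Values are relative, n = 7–9/group.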

Ser9-GSK3β = experiment: Western blot of Ser9-GSK3β in hippocampus; format: in vivo, mouse; details: 2-week treatment, 0.002% and 0.02% in drinking water, THY-Tau22 mice
[4] = tested on: AT8 (pSer199/202-Thr205) tau; experiment: AT8 immunostaining, quantitative image analysis; format: in vivo, mouse; details: 6 months, cortex
In short: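 Male THY-Tau22 mice received the test compound in diet (0.0002%, 0.002% or 0.02%) for 6 months from age 2 months. Hemibrains were immersion-postfixed 7 days at 4°C in 4% formaldehyde, and 20 μm serial sagittal cryostat sections were cut. AT8 immunostaining was quantified by virtual-slide scanning image analysis as mean positive cell bodies count. Dunnett tests were run on log-transformed data, n = 9 mice/group.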

neurofibrillary tangles = experiment: Neurofibrillary tangles, Gallyas silver staining; format: in vivo, mouse; details: 6 months
MIP-1α = experiment: Hippocampal mRNA expression, quantitative real-time RT-PCR; format: in vivo, mouse; details: 6 months, hippocampus
GFAP = experiment: as above; format: in vivo, mouse; details: 6 months in diet, hippocampus, THY-Tau22
cystatin F = experiment: as above; format: in vivo, mouse; details: 6 months in diet, hippocampus, THY-Tau22
APPxPS1 transgenic mice = experiment: Object recognition test in APPxPS1 transgenic mice; format: in vivo, mouse; details: data not shown
rats = details: object recognition test, acute treatment; cited from earlier work
mice = details: object recognition test, acute treatment; cited from earlier work
[5] = tested on: histamine H3-receptor (H3R); details: compared with ABT-239; cited from earlier work

For C[C@@H]1CCCN1CCc1cc2cc(-c3ccc(C#N)cc3)ccc2o1 [ABT-239], the “tau hyperphosphorylation (AT8 site)” value (tau) is listed as “decreases tau hyperphosphorylation”, the “levels of pSer9-GSK3β (inactive form of GSK3β)” value (pSer9-GSK3β [1]) is listed as “increased the levels” and the “reduction in hippocampal pSer9-GSK3β levels” value (pSer9-GSK3β [2]) is listed as “reversed the reduction”.

With CN1CCCC1CCNS(=O)(=O)c1ccc2c(c1)CN(CC1CCCCC1)CC2 (centres unmarked) [SAR110894] the “Brain/plasma AUC(0–24 h) ratio” value ([3]; 0.00067% in diet) was 3.5, the “AUC(0–24 h)” value ([3]; 0.00067% in diet, brain) was 110 ng·h/g and the “AUC(0–24 h)” value ([3]; 0.00067% in diet, plasma) was 0.031 µg·h/mL. For the same compound, the Cmax/Cmin ratio ([3]; 0.00067% in diet, plasma) was 1.4, the Cmin ([3]; 0.00067% in diet, plasma) was 1.26 ng/mL and 4.83 nM and the Cmax/Cmin ratio ([3]; 0.00067% in diet, pons/cerebellum) was 1.5. The “Brain/plasma AUC(0–24 h) ratio” value ([3]; 0.002% in diet) was 3.5, the “AUC(0–24 h)” value ([3]; 0.002% in diet, brain) was 390 ng·h/g and the “AUC(0–24 h)” value ([3]; 0.002% in diet, plasma) was 0.11 µg·h/mL. For the same compound, the Cmax ([3]; 0.002% in diet, plasma) was 0.0248 µM, the Cmax/Cmin ratio ([3]; 0.002% in diet, plasma) was 2.7 and the Cmin ([3]; 0.002% in diet, plasma) was 2.44 ng/mL and 9.35 nM. The Cmax ([3]; 0.002% in diet, plasma, male WT mice) was 6.48 ng/mL, the Cmax/Cmin ratio ([3]; 0.002% in diet, pons/cerebellum) was 2.1 and the “0.002%/0.00067% AUC(0–24 h) ratio” value ([3]; plasma) was 3.5. For the same compound, the “0.002%/0.00067% AUC(0–24 h) ratio” value ([3]; pons/cerebellum) was 3.5, the “deficit in shape episodic memory” value (THY-Tau22 mice; 0.00067% in diet, 4 months, THY-Tau22 mice, confirmatory study, Fig. 2C) was “no effect” and the “deficit in spatial episodic memory” value (THY-Tau22 mice; 0.00067% in diet, 4 months, THY-Tau22 mice, confirmatory study, Fig. 2D) was “reduced the deficit”. The “recognition index, shape episodic memory” value (THY-Tau22 mice; 0.002% in diet, THY-Tau22 mice, P = .0010) was 64 ± 2%, the “recognition index, spatial episodic memory” value (THY-Tau22 mice; 0.002% in diet, THY-Tau22 mice, P = .0153) was 58 ± 3% and the “procognitive effect on shape episodic memory after treatment washout” value (THY-Tau22 mice; 0.002% in diet, after 1 week of washout, Fig. 2C) was “still persisted”. For the same compound, the “procognitive effect on spatial episodic memory after treatment washout” value (THY-Tau22 mice; 0.002% in diet, after 2 weeks of washout, Fig. 2D) was “still persisted”, the “recognition index, shape episodic memory” value (THY-Tau22 mice; 0.02% in diet, THY-Tau22 mice, P = .0104) was 61 ± 3% and the “recognition index, spatial episodic memory” value (THY-Tau22 mice; 0.02% in diet, THY-Tau22 mice, P = .0002) was 60 ± 2%. The “cognitive deficits in THY-Tau22 mice” value (THY-Tau22 mice; administered during 4 or 6 months starting at the age of 2 months) was “prevented cognitive deficits”, the “change in tau phosphorylation at pSer214” value (tau protein; 0.002% in diet, 6 months, cortex, P = .0052) was −35% and the “change in tau phosphorylation at pSer422” value (tau protein; 0.002% in diet, 6 months, cortex, no effect, P = .3019) was −20%. The “change in tau phosphorylation at pThr181 (AT270 signal)” value (tau protein; 0.002% in diet, 6 months, cortex, no effect, P = .4830) was −16%, the “change in AD2 signal” value (tau protein; 0.002% in diet, 6 months, cortex, second independent Western blot evaluation, P = .0191, Fig. 4F) was −37% and the “change in AD2 signal” value (tau protein; 0.002% in diet, 6 months, cortex, trend, P = .2766, Fig. 4B) was −57%. For the same compound, the “change in total tau (Tau5 signal)” value (tau protein; 0.002% in diet, 6 months, cortex, unchanged, P = .0950) was −17%, the “change in tau phosphorylation at residues 396/404 (AD2 signal)” value (tau protein; 0.002% in diet, 6 months, hippocampus, THY-Tau22, P = .0291) was −37% and the “tau hyperphosphorylation (AD2 or AT8)” value (tau protein; 2-week treatment, 0.002% and 0.02% in drinking water, hippocampus, 5- to 6-month-old THY-Tau22 mice) was “no effect”. The “change in tau phosphorylation at Ser199/202-Thr205 (AT8 signal)” value (tau protein; cortex, P = .8054, Fig. 4E) was −29%, the “change in tau phosphorylation at Ser199/202-Thr205 (AT8 signal)” value (tau protein; hippocampus, P = .5560, Fig. 4D) was −22% and the “tau hyperphosphorylation (AD2 or AT8 epitopes)” value (tau protein; acute administration 3 and 10 mg/kg orally, cingulate cortex, 3-month-old THY-Tau22 mice, data not shown) was “no effect”. The “level of Ser9-GSK3β (inactive form of GSK3β)” value (Ser9-GSK3β) was “no effect”, the “decrease in number of AT8-positive neuronal cell bodies” value ([4]; 0.002% in diet, THY-Tau22, P = .0010) was 47% and the “intensity of AT8 immunostaining within neuronal cell bodies and fibers” value ([4]; 0.002% in diet, data not shown) was “marked decrease”. The “decrease in number of AT8-positive neuronal cell bodies” value ([4]; 0.02% in diet, THY-Tau22, P = .0250) was 32%, the “change in number of NFTs” value (neurofibrillary tangles; 0.002% in diet, cortex, P = .0001) was −48% and the “change in number of NFTs” value (neurofibrillary tangles; 0.002% in diet, hippocampus, P < .0001) was −25%. The “change in number of NFTs” value (neurofibrillary tangles; 0.02% in diet, amygdala, P = .0065) was −31%, the “change in number of NFTs” value (neurofibrillary tangles; 0.02% in diet, cortex, P = .0019) was −41% and the “change in number of NFTs” value (neurofibrillary tangles; 0.02% in diet, hippocampus, P = .0006) was −22%. For the same compound, the “change in expression of MIP-1α” value (MIP-1α; 0.0002% in diet, THY-Tau22, P = .0087) was −35%, the “change in expression of MIP-1α” value (MIP-1α; 0.002% in diet, THY-Tau22, P = .0184) was −36% and the “expression of GFAP” value (GFAP) was “no effect”. For the same compound, the “expression of cystatin F” value (cystatin F) was “no effect”, the “memory deficits in APPxPS1 transgenic mice” value (APPxPS1 transgenic mice) was “decreased memory deficits” and the scopolamine-induced memory deficits (rats) was “prevented the occurrence”. For the same compound, the “memory deficits induced by infusion of Aβ(25–35)” value (mice) was “decreased the memory deficits” and the “affinity and selectivity for H3R” value [5] was “higher affinity and selectivity than ABT-239”.
